GPR7 antagonist – GPR7 receptor antagonists, primary screen, cell-based, fluorescence, single concentration | GPR7-expressing cells, fluorescence antagonist assay | inhibition, % at 4.4 µM | 290,000 tested, 1.1% active; in the data active = inhibition above about 16%, passing the limit was not always enough;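 also: cells stimulated with the agonist NPW; 0% = agonist with vehicle and 100% = vehicle without agonist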
OX1R antag-1 – antagonists of human orexin 1 receptor (OX1R); 330,000 tested, 1.8% active; inhibition, % at 6.6 µM; OX1R-expressing cells, FRET antagonist read-out; Orexin/Hypocretin receptor type 1 (Homo sapiens), O43613; in the data active = inhibition mostly above about 38%, no sharp cut-off; inactive = mostly below about 40%;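 also: 0% = agonist challenge alone and 100% = reference antagonist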
CHO parental Ca – ATP-evoked calcium signal inhibitors, parental CHO, primary screen, counter-screen for OX1R antagonist project, cell-based, fluorescence, Fluo-8 calcium dye | parental CHO-K1, ATP-induced calcium, Fluo-8 fluorescence | inhibition, % at 5.6 µM | 330,000 tested, 0.63% active;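 active = inhibition above that plate's mean sample inhibition plus 3 SD, cut at about 26% in these data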;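 also: 0% = ATP-challenged DMSO wells and 100% = DMSO wells without ATP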
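Assay system: parental CHO cells; Read-out basis: percent inhibition of ATP-evoked calcium rise, normalized to controls; Benchmarks: ATP and no-ATP DMSO wells; Compound dosing: single nominal dose of 5.6 µM per compound; Signal: Fluo-8 calcium dye fluorescence; Also added: ATP as calcium-mobilizing challenge; Repeats: singlicate.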
OX1R antag-2 – OX1R (HCRTR1) antagonists, primary screen, fluorescence, CHO/OX1R cells, Fluo-8 calcium, orexin A | inhibition, % at 5 µM | Fluo-8 calcium fluorescence | Orexin/Hypocretin receptor type 1 (Homo sapiens), O43613 | 330,000 tested, 0.43% active;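 active = inhibition above its plate's threshold, mean inhibition of all tested compounds on the plate plus 3 SD, cut at about 37% in these data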;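 also: 0% = orexin A challenge wells and 100% = SB-334867-A antagonist wells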
EP2 mod – EP2 receptor modulators, cAMP readout, primary screen, cell-based, HTRF cAMP, PGE2 stimulation | Prostaglandin E2 receptor EP2 subtype (Homo sapiens), P43116 | EP2-expressing cells, cAMP HTRF FRET, PGE2 co-stimulation | induction, % at 25 µM | 260,000 tested, 0.83% active | AID 940, 2007;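 active = compounds whose cAMP rise, as percent of the full-agonist control response, exceeds 60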;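 also: rat C6 glioma line stably carrying human EP2 under a CMV promoter; the protocol text gives 20 µM as final concentration; 100% = response of wells given 1 µM PGE2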
Target sequence (P43116 whole entry, looked up): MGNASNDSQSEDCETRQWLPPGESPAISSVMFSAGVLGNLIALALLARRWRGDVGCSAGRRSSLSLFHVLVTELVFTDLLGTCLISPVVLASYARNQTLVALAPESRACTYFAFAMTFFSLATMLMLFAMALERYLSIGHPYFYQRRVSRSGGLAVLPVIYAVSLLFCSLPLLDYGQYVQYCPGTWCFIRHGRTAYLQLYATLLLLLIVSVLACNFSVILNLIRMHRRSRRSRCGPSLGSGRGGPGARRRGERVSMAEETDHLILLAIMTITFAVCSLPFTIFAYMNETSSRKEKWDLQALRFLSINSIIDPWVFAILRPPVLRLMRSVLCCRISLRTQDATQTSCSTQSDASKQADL
PGE2 EP2 inh – human EP2 receptor antagonists, primary screen, TR-FRET cAMP, C6 glioma cells; C6 glioma cells expressing human EP2; cells stimulated with saturating PGE2; inhibition, % at 25 µM; 260,000 tested, 0.52% active;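 active = percent inhibition above 40 after rounding to a whole number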;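 also: rat C6 glioma host cells with rolipram phosphodiesterase inhibitor present; the protocol text gives 20 µM as final concentration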
* = called active by the depositor; / = no result given; ! = not confirmed by another sample. An excerpt weighted towards active compounds, which were near 3.7% of everything screened.

SMILES	GPR7 antagonist	OX1R antag-1	CHO parental Ca	OX1R antag-2	EP2 mod	PGE2 EP2 inh
CCOC(=O)c1c(-c2cccs2)csc1NC(=O)c1ccncc1	-14	13	-11	-22	58	7
O=C(NNC(=O)C1CC1)c1cc2cc3ccccc3nc2s1	-9	54*	5	-17	2	2
S=c1oc(-c2ccncc2)nn1CCc1ccncc1	-14	35	-8	-7	9	7
O=C(NCCO)c1ccc2c3n(nc2c1)-c1ccc(Cl)cc1CO3	/	38	-5	-11	9	8
O=C(O)CCN1C(=O)c2ccccc2C1=O	18*	8	-5	-15	21	8
C=CCN(c1ccccc1)S(=O)(=O)c1cccc(C(=O)NCC(c2ccccc2OC)N2CCCC2)c1 (centres undefined)	/	29	-26	-38	/	/
O=C(CSc1nnc(-c2ccc(Cl)cc2)n1Cc1ccco1)Nc1ccc2c(c1)OCCO2	4	22	-4	-2	19	10
Cc1coc(C)c1C(=O)CC1(O)C(=O)Nc2cc(Cl)cc(Cl)c21 (centres undefined)	-4	10	-33	-18	11	10
O=C1c2ccccc2C(=O)c2c1ncn2-c1ccccc1	-7	64*	4	-1	32	15
CC(C)c1cc(C(F)(F)F)nc(NNc2nc(C(C)C)cc(C(F)(F)F)n2)n1	/	/	/	/	42	48*
CCn1c(=O)n(CC(=O)NCc2ccccc2F)c2cccnc21	/	/	/	/	-41	7
Oc1ccccc1-c1nc(NCc2ccco2)c2ccccc2n1	-17	40*	-17	-20	36	6
CCOC(=O)C1CCN(C(=O)CCCn2c(=O)c3cccn3c3cccnc32)CC1	-18	22	-21	-11	/	/
O=S(=O)(c1cccs1)N1CCCc2ccccc21	2	21	56*	-9	-25	12
NC(=O)C1CCN(C(=O)COc2ccc(Nc3ccccc3)cc2)CC1	-2	52*	3	2	3	7
O=C(c1cc2cc([N+](=O)[O-])ccc2s1)N1CCOCC1	4	46*	-6	-4	-18	10
COc1cccc(CNC(=O)CCCn2nc(C)c3c(C)n(-c4ccc(C)cc4)nc3c2=O)c1OC	-2	14	-28	-50	/	/
C#Cc1ccc([C@H]2C=C(C(=O)N3CCN(Cc4ccccc4)CC3)O[C@@H](OCc3ccc(CO)cc3)C2)cc1	-1	6	-13	-12	12	7
N#C/C(=C/c1ccc(N2CCCCC2)o1)C(=O)Nc1ccc(Cl)cc1	10	19	77*	99*	14	1
N#Cc1cc2c(nc1SCc1ccccc1)CCC2	-7	16	-4	-22	40	42*
CCN(CC)CCCN(Cc1cc2cc(OC)ccc2[nH]c1=O)C(=O)Nc1ccccc1	4	9	-23	-14	7	3
O=C(c1cc2sccc2n1Cc1ccccc1)N1CCc2ccccc21	-12	16	-37	-17	64*	8
CC(=O)OC1COC(OC2C(O)C(C)OC(OC3C(OC4CCC5(C)C(CCC6(C)C5CC=C5C7CC(C)(C)CCC7(C(=O)O)CCC56C)C4(C)CO)OCC(O)C3O)C2O)C(O)C1OC(C)=O (centres undefined)	-14	22	101*	105*	-1	14
Cc1cc(C)c2nc(SCC(=O)Nc3nc(C)c(C)s3)cc(C)c2c1	/	/	/	/	61*	19
CCOC(=O)c1cc2cc3ccccc3cc2[nH]1	6	38*	6	-8	-32	13
SMILES	GPR7 antagonist	OX1R antag-1	CHO parental Ca	OX1R antag-2	EP2 mod	PGE2 EP2 inh
CC(=O)c1ccc(C(=O)N2CCCC(CO)(Cc3ccccc3C)C2)s1 (centres undefined)	-1	/	/	/	/	/
Cc1ccc(/C=N\NC(=O)c2cc([N+](=O)[O-])cc([N+](=O)[O-])c2)o1	8	65*	-10	-25	10	9
NCc1ccc2[nH]c(=O)[nH]c2c1	-4	18	-3	-15	-19	13
CN1/C(=C\C(=O)COC(=O)c2ccc(O)c(O)c2)C(C)(C)c2ccccc21	3	12	50*	40*	-55	11
Cc1ccc(-c2cc(-c3nnc(SCC(=O)N(C)CCC#N)n3N)c3ccccc3n2)cc1	-11	37	-25	-24	2	5
COc1cccc(NC(=O)COC(=O)C2CCN(S(=O)(=O)c3cccs3)CC2)c1	1	8	-11	-9	-24	7
C#CCOCCOCCOCCNc1nc(N2CCN(C(=O)CCCCCCCCCCNC(=O)Cn3cc(CCCCCN)nn3)CC2)nc(N2CCN(C(=O)CCCCCCCCCCNC(=O)Cn3cc(C[C@@H](C)O)nn3)CC2)n1	/	-19	41*	13	/	/
CCOC(=O)c1ccc(NC(=O)C2C3CCCCC32)cc1 (centres undefined)	8	/	/	/	/	/
CCOc1ccc(NC(=O)CSc2nnc(-c3ccoc3C)n2CC2CCCO2)cc1 (centres undefined)	-6	0	-13	-35	25	14
COc1ccccc1NC(=O)C1CCCN(S(=O)(=O)c2cnc[nH]2)C1 (centres undefined)	-9	20	-4	-5	12	17
Cc1cc(Cl)ccc1Nc1sc(C(=O)c2cc3cc(Cl)ccc3o2)c(N)c1C#N	/	/	/	/	-16	51*
Cc1ccc(S(=O)(=O)N2CCSC2)cc1C	7	7	-11	-14	-14	109*!
Cc1sc2ncnc(NCC(c3ccccc3)N(C)C)c2c1C (centres undefined)	1	10	-12	-27	/	/
O=C(COC(=O)c1ccco1)Nc1ccc2c(c1)OCO2	8	15	-9	-11	7	9
Cc1[nH][nH]c(=O)c1C(c1ccc(-c2ccccc2C(=O)O)o1)c1c(C)[nH][nH]c1=O	-7	50*	-5	-3	27	5
CC(C#N)Sc1nc2ccccc2c(=O)n1-c1ccccc1 (centres undefined)	2	9	-36	-12	28	6
O=C(COc1ccc(Cl)cc1)N(Cc1ccco1)C1CCS(=O)(=O)C1 (centres undefined)	-20	6	-11	-21	-20	1
CCN1/C(=C/c2ccc3cc(C)ccc3[n+]2CC)Sc2cc(C)ccc21	-1	/	/	/	-72	80*
CC(C)c1ccc(/C=C(\c2nc3ccccc3[nH]2)S(=O)(=O)c2ccccc2)cc1	28*	15	-19	-18	7	9
O=C(N=c1ccn(-c2nc3ccccc3nc2NS(=O)(=O)c2ccc(Cl)cc2)cc1)c1cccs1	-7	5	-9	-9	21	48*
